Results reported in ChEMBL document CHEMBL1126255, “Excitatory amino acid receptor ligands. Synthesis and biological activity of 3-isoxazolol amino acids structurally related to homoibotenic acid” (J Med Chem, 1992).

How the values were obtained:
[1] = biological target: Glutamate receptor ionotropic, kainate; test: Concentration required for 50% inhibition of [3H]-kainic acid binding to ionotropic glutamate receptor ionotropic kainate in rat cortical slice preparation
[2] = biological target: T1, Glutamate receptor ionotropic, AMPA (Rattus norvegicus, UniProt P19490+P19491+P19492+P19493); test: Concentration required for 50% inhibition of [3H]AMPA binding to AMPA receptor in rat cortical slice preparation
[3] = biological target: Glutamate NMDA receptor; test: Concentration required for 50% inhibition of [3H]-MK-801 binding to N-methyl-D-aspartate glutamate receptor in rat cortical slice preparation
How it was run: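 Fully stimulated rat brain membranes prepared by the Ransom and Stec method. Otherwise per an earlier protocol. At least three independent experiments per value.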

[4] = biological target: Glutamate NMDA receptor; test: Concentration required for 50% inhibition of [3H]-CPP binding to N-methyl-D-aspartate glutamate receptor in rat cortical slice preparation
How it was run: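 Rat brain membranes prepared by the Ransom and Stec method. [3H]CPP binding run per an earlier protocol, but ended by filtration through GF/B filters presoaked in 0.1% polyethyleneimine instead of centrifugation. At least three independent experiments per value.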

[5] = biological target: T1, Glutamate receptor ionotropic, AMPA; test: Concentration required for 50% inhibition of [3H]Glu binding to AMPA receptor in rat cortical slice preparation in the presence of 2.5 mM CaCl2

## NC(Cc1onc(O)c1CCO)C(=O)O (configuration not stated)
[1]
  IC50: > 100 µM
[2]
  IC50: 2 µM
[3]
  IC50: > 100 µM
[4]
  IC50: > 100 µM
[5]
  IC50: 0.14 µM

## CCCCc1c(O)noc1CC(N)C(=O)O (configuration not stated)
[1]
  IC50: > 100 µM
[2]
  IC50: 2 µM
[3]
  IC50: > 100 µM
[4]
  IC50: > 100 µM
[5]
  IC50: 0.18 µM

## CC(C)(C)c1onc(O)c1CC(N)C(=O)O (configuration not stated)
[3]
  IC50: > 100 µM
[4]
  IC50: > 100 µM

## CCCCCCCCc1c(O)noc1CC(N)C(=O)O (configuration not stated)
[1]
  IC50: > 100 µM
[2]
  IC50: > 100 µM
[3]
  IC50: > 100 µM
[4]
  IC50: > 100 µM
[5]
  IC50: 0.02 µM

## Cc1c(O)noc1CC(N)C(=O)O (configuration not stated)
[1]
  IC50: > 100 µM
[2]
  IC50: 0.6 µM
[3]
  IC50: > 100 µM
[4]
  IC50: > 100 µM
[5]
  IC50: 0.18 µM
